pEC50: −log10 of the molar value.
Experiments:
NSCLC cell line H460 = test: SRB cytotoxicity assay in NSCLC cell line H460; assay type: cell-based; settings: for cytoselective anti-cancer effects in H460 and H460TaxR cells (in words): single concentration 10 µM, SRB, H460 and H460TaxR versus NHFB
Outline: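 Sulforhodamine B (SRB) viability assay in H460 cells, run alongside drug-resistant H460TaxR and normal human fibroblasts (NHFB). The initial screen used a single test-compound concentration of 10 µM. DMSO served as the negative control, and viability in DMSO was set to 100%. Selected compounds were also tested across a range of doses in H460 and H460TaxR to give dose-dependent cytotoxicity.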

[1] = system: normal human fibroblasts (NHFB); test: SRB cytotoxicity assay in normal human fibroblasts; assay type: cell-based; settings: Fibroblast, read-out: EC50 NHFB
[2] = high throughput aqueous solubility assay; assay type: physicochemical; settings: for aqueous solubility (in words): comparison within libraries

Compound | cytoselective anti-cancer effects in H460 and H460TaxR cells (in words) (NSCLC cell line H460) | pEC50 [1] | anti-cancer activity (in words) (NSCLC cell line H460; H460 and H460TaxR) | further results
CN(C)c1ccc(/C=C2/SC(=Nc3ccccc3)NC2=O)cc1 [Compound 1] | good cytoselective anti-cancer effects | < 4.00 |  | 
O=C1N=C(Nc2ccc(O)cc2)S/C1=C/c1ccc(N2CCNCC2)cc1 [Compound 10] |  |  | reduced anticancer activity | aqueous solubility (in words) [2]: largest improvement in aqueous solubility
CN(C1=NC(=O)/C(=C\c2ccc(N3CCNCC3)cc2)S1)c1ccccc1 [Compound 35] |  |  | weak anti-cancer effects | 
CN(C1=NC(=O)/C(=C\c2ccc(N3CCOCC3)cc2)S1)c1ccccc1 [Compound 33] |  | < 4.00 | weak anti-cancer effects | aqueous solubility (in words) [2]: significantly better
O=C1N=C(Nc2ccccc2)S/C1=C/c1ccc(N2CCNCC2)cc1 [Compound 5] |  | < 4.00 | reduced anticancer activity | aqueous solubility (in words) [2]: largest improvement in aqueous solubility
CCN(CC)c1ccc(/C=C2/SC(Nc3ccccc3)=NC2=O)cc1 [Compound 2] | good cytoselective anti-cancer effects | < 4.00 |  | 
CN(C)c1ccc(/C=C2/SC(N(C)c3ccccc3)=NC2=O)cc1 [Compound 31] | potent cytoselective anti-cancer activity |  |  | improvement in aqueous solubility ([2]; compared to compound 1): 5 fold; improvement in anti-cancer activity (EC50) (NSCLC cell line H460; H460 and H460TaxR, compared to compound 1): 10 fold
CCN(CC)c1ccc(/C=C2/SC(N(C)c3ccccc3)=NC2=O)cc1 [Compound 32] | potent cytoselective anti-cancer activity | < 4.00 |  | aqueous solubility (in words) [2]: did not improve solubility
CN(C)c1ccc(/C=C2/SC(=Nc3ccccc3Cl)NC2=O)cc1 [Compound 11] | good cytoselective anti-cancer effects |  |  | 
CN1CCN(c2ccc(/C=C3/SC(N(C)c4ccccc4)=NC3=O)cc2)CC1 [Compound 34] |  |  | weak anti-cancer effects | 
Cc1ccccc1NC1=NC(=O)/C(=C\c2ccc(N3CCNCC3)cc2)S1 [Compound 25] |  |  | reduced anticancer activity | aqueous solubility (in words) [2]: largest improvement in aqueous solubility
Cc1ccccc1/N=C1\NC(=O)/C(=C\c2ccc(N(C)C)cc2)S1 [Compound 21] | good cytoselective anti-cancer effects |  |  | 
CN(C)c1ccc(/C=C2/SC(N(c3ccccc3)c3ccccc3)=NC2=O)cc1 [Compound 26] |  | < 4.00 |  | 
CCN(CC)c1ccc(/C=C2/SC(Nc3ccccc3Cl)=NC2=O)cc1 [Compound 12] | good cytoselective anti-cancer effects |  |  | 
CCN(CC)c1ccc(/C=C2/SC(N(c3ccccc3)c3ccccc3)=NC2=O)cc1 [Compound 27] |  | < 4.00 |  | 
CCN(CC)c1ccc(/C=C2/SC(Nc3ccccc3C)=NC2=O)cc1 [Compound 22] | good cytoselective anti-cancer effects |  |  | 
CN1CCN(c2ccc(/C=C3/SC(Nc4ccccc4)=NC3=O)cc2)CC1 [Compound 4] | good cytoselective anti-cancer effects |  |  | 
O=C1N=C(Nc2ccccc2)S/C1=C/c1ccc(N2CCOCC2)cc1 [Compound 3] |  | < 4.00 |  | 

Reference: publication PMC5586103 (Bioorganic & medicinal chemistry letters, 2015)
